From ChEMBL document CHEMBL1151741, “Aryl bis(diazeniumdiolates): potent inducers of S-glutathionylation of cellular proteins and their in vitro antiproliferative activities” (J Med Chem, 2008)
Each block holds one compound with its values, some of them ahead of it. The source made the active and inactive calls. The rule behind the calls is not given here.

Key:
[1] = Nitric oxide release measured per mole of compound at pH 7.4 in presence of glutathione
Procedure, shortened: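 Compound stock was injected into 0.1 M phosphate buffer, pH 7.4, containing 4 mM GSH and 50 μM DTPA, sparged with inert gas. NO was followed by chemiluminescence at 37 °C until the signal returned to baseline (25 min – 5 h). The integrated curve gave mol NO per mol compound.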

HL-60 [2] = assay: Antiproliferative activity against human HL-60 cells after 72 hrs by MTT assay; type: functional, cell-based; settings: HL-60, 72 h
Procedure, shortened: (§1)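 Cells kept in RPMI 1640 with 10% fetal calf serum, penicillin/streptomycin and 2 mM glutamine at 37 °C, 5% CO2. Seeded at 10⁴ per well and grown 24 h. Increasing drug concentrations (from 10 mM DMSO stocks, diluted in PBS) were added for 72 h at 37 °C. Proliferation was read by MTT. Six repeats per concentration, at least two independent experiments. IC50 is 50% proliferation inhibition; TGI is total growth inhibition.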

HL-60 [3] = assay: Induction of protein S-glutathionylation in human HL-60 cell lysate at 5 uM; type: functional, cell-based
Procedure, shortened: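 Equal numbers of HL-60 cells in complete RPMI medium were given 5 μM compound or a DMSO vehicle control. Cells were lysed in pH 7.2 Hepes/NP-40/deoxycholate buffer with protease inhibitors. 10 μg of protein was run on SDS-PAGE under nonreducing conditions and blotted to PVDF. Blots were probed with anti-glutathione monoclonal antibody (1:1000, 3 h, room temperature), then HRP secondary, with ECL detection. Blots were stripped and reprobed for β-actin as a loading control.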

U-937 = assay: Antiproliferative activity against human U937 cells after 72 hrs by MTT assay; type: functional, cell-based; settings: U-937, 72 h; procedure, shortened: as §1
[4] = Antiproliferative activity against human H441 cells after 72 hrs by MTT assay; type: functional, cell-based; settings: NCI-H441, 72 h; procedure, shortened: as §1
A549 = assay: Antiproliferative activity against human A549 cells after 72 hrs by MTT assay; type: functional, cell-based; settings: A549, 72 h; procedure, shortened: as §1
[5] = Antiproliferative activity against human HCT 116 cells after 72 hrs by MTT assay; type: functional, cell-based; settings: HCT-116, 72 h; procedure, shortened: as §1
HCT-15 = assay: Antiproliferative activity against human HCT-15 cells after 72 hrs by MTT assay; type: functional, cell-based; settings: HCT-15, 72 h; procedure, shortened: as §1
HT-29 = assay: Antiproliferative activity against human HT-29 cells after 72 hrs by MTT assay; type: functional, cell-based; settings: HT-29, 72 h; procedure, shortened: as §1
OVCAR-3 = assay: Antiproliferative activity against human OVCAR-3 cells after 72 hrs by MTT assay; type: functional, cell-based; settings: OVCAR-3, 72 h; procedure, shortened: as §1
OVCAR-5 = assay: Antiproliferative activity against human OVCAR5 cells after 72 hrs by MTT assay; type: functional, cell-based; settings: OVCAR-5, 72 h; procedure, shortened: as §1
PC-3 = assay: Antiproliferative activity against human PC-3 cells after 72 hrs by MTT assay; type: functional, cell-based; settings: PC-3, 72 h; procedure, shortened: as §1

SMILES: O=C(O)[C@@H]1CCCN1/[N+]([O-])=N/Oc1cc(O/N=[N+](\[O-])N2CCC[C@H]2C(=O)O)c([N+](=O)[O-])cc1[N+](=O)[O-]
Activity [1]: 3.5 mol/mol | IC50 (HL-60 [2]): 9.6 µM | TGI (HL-60 [2]): > 10 µM | Activity (HL-60 [3]): inactive

SMILES: CCN(CC)C(=O)N1CCN(/[N+]([O-])=N/Oc2cc(O/N=[N+](\[O-])N(CC)CC)c([N+](=O)[O-])cc2[N+](=O)[O-])CC1
Activity [1]: 3 mol/mol | IC50 (HL-60 [2]): 2.9 µM | TGI (HL-60 [2]): > 10 µM | Activity (HL-60 [3]): Active

SMILES: CCOC(=O)N1CCN(/[N+]([O-])=N/Oc2cc(O/N=[N+](\[O-])N(CC)CC)c([N+](=O)[O-])cc2[N+](=O)[O-])CC1
Activity [1]: 3.1 mol/mol | IC50 (HL-60 [2]): 2.1 µM | TGI (HL-60 [2]): 5 µM | Activity (HL-60 [3]): Active

SMILES: CN(C)/[N+]([O-])=N/Oc1cc(O/N=[N+](\[O-])N2CCCC2)c([N+](=O)[O-])cc1[N+](=O)[O-]
Activity [1]: 3.6 mol/mol | IC50 (HL-60 [2]): 2.3 µM | TGI (HL-60 [2]): 4.9 µM | Activity (HL-60 [3]): Active

SMILES: CCN(CC)C(=O)N1CCN(/[N+]([O-])=N/Oc2cc(O/N=[N+](\[O-])N(C)C)c([N+](=O)[O-])cc2[N+](=O)[O-])CC1
Activity [1]: 3.5 mol/mol | IC50 (HL-60 [2]): 1.9 µM | TGI (HL-60 [2]): 4.9 µM | Activity (HL-60 [3]): Active

SMILES: O=[N+]([O-])c1cc([N+](=O)[O-])c(O/N=[N+](\[O-])N2CCC[C@H]2CO)cc1O/N=[N+](\[O-])N1CCC[C@H]1CO
Activity [1]: 2.5 mol/mol | IC50 (HL-60 [2]): 4 µM | TGI (HL-60 [2]): > 10 µM | Activity (HL-60 [3]): Active

SMILES: CCN(CC)/[N+]([O-])=N/Oc1cc(O/N=[N+](\[O-])N2CCCC2CO)c([N+](=O)[O-])cc1[N+](=O)[O-] (centres undefined)
Activity [1]: 3 mol/mol | IC50 (HL-60 [2]): 1.8 µM | TGI (HL-60 [2]): 4 µM | Activity (HL-60 [3]): Active

SMILES: CNc1ccc(C(=O)Oc2cc(O/N=[N+](\[O-])N(C)C)c([N+](=O)[O-])cc2[N+](=O)[O-])cc1
Activity [1]: 1.4 mol/mol | TGI (HL-60 [2]): > 10 µM | IC50 (U-937): 2.7 µM | TGI (U-937): 5.5 µM | IC50 [4]: 4.9 µM | TGI [4]: > 10 µM | IC50 (A549): > 10 µM | TGI (A549): > 10 µM | IC50 [5]: 5.5 µM | TGI [5]: > 10 µM | IC50 (HCT-15): 5.7 µM | TGI (HCT-15): > 10 µM | IC50 (HT-29): 7 µM | TGI (HT-29): > 10 µM | IC50 (OVCAR-3): 5 µM | TGI (OVCAR-3): 9.5 µM | IC50 (OVCAR-5): 7.8 µM | TGI (OVCAR-5): > 10 µM | IC50 (PC-3): > 10 µM | TGI (PC-3): > 10 µM | Activity (HL-60 [3]): Active

The remaining compounds from weak to strong by IC50 (HL-60 [2]), led by results:

IC50 (HL-60 [2]): 1.7 µM
SMILES: CN(C)/[N+]([O-])=N/Oc1cc(O/N=[N+](\[O-])N2CCCCC2)c([N+](=O)[O-])cc1[N+](=O)[O-]
Activity [1]: 3.7 mol/mol | TGI (HL-60 [2]): 4.9 µM | Activity (HL-60 [3]): Active

IC50 (HL-60 [2]): 1.6 µM
SMILES: CCCOC(=O)N1CCN(/[N+]([O-])=N/Oc2cc(O/N=[N+](\[O-])N(C)C)c([N+](=O)[O-])cc2[N+](=O)[O-])CC1
Activity [1]: 3.7 mol/mol | TGI (HL-60 [2]): 3.9 µM | Activity (HL-60 [3]): Active

IC50 (HL-60 [2]): 1.5 µM
SMILES: CC1CCCCN1/[N+]([O-])=N/Oc1cc(O/N=[N+](\[O-])N(C)C)c([N+](=O)[O-])cc1[N+](=O)[O-] (centres undefined)
Activity [1]: 3 mol/mol | TGI (HL-60 [2]): 4.9 µM | Activity (HL-60 [3]): Active

IC50 (HL-60 [2]): 1.2 µM
SMILES: CN(C)/[N+]([O-])=N/Oc1cc(O/N=[N+](\[O-])N2CCN(c3ncccn3)CC2)c([N+](=O)[O-])cc1[N+](=O)[O-]
Activity [1]: 3.5 mol/mol | TGI (HL-60 [2]): 5 µM | Activity (HL-60 [3]): Active

IC50 (HL-60 [2]): 1.2 µM | IC50 (U-937): 1.3 µM | IC50 (A549): 9.1 µM | IC50 (HCT-15): 2.5 µM | IC50 (HT-29): 4.5 µM | IC50 (OVCAR-3): 1.3 µM | IC50 (OVCAR-5): 3.3 µM | IC50 (PC-3): 5 µM
SMILES: CCOC(=O)N1CCN(/[N+]([O-])=N/Oc2cc(O/N=[N+](\[O-])N(C)C)c([N+](=O)[O-])cc2[N+](=O)[O-])CC1
Activity [1]: 2.7 mol/mol | TGI (HL-60 [2]): 2 µM | TGI (U-937): 3 µM | IC50 [4]: 5 µM | TGI [4]: 7 µM | TGI (A549): > 30 µM | IC50 [5]: 2.4 µM | TGI [5]: 4 µM | TGI (HCT-15): 4 µM | TGI (HT-29): 10 µM | TGI (OVCAR-3): 2.3 µM | TGI (OVCAR-5): 9 µM | TGI (PC-3): 7 µM | Activity (HL-60 [3]): Active

IC50 (HL-60 [2]): 1 µM
SMILES: CCN(CC)/[N+]([O-])=N/Oc1cc(O/N=[N+](\[O-])N(C)C)c([N+](=O)[O-])cc1[N+](=O)[O-]
Activity [1]: 3.8 mol/mol | TGI (HL-60 [2]): 2.3 µM | Activity (HL-60 [3]): Active

IC50 (HL-60 [2]): 1 µM | IC50 (U-937): 0.8 µM | IC50 (A549): 5.1 µM | IC50 (HCT-15): 1.7 µM | IC50 (HT-29): 2.4 µM | IC50 (OVCAR-3): 1.7 µM | IC50 (OVCAR-5): 2.5 µM | IC50 (PC-3): 3.3 µM
SMILES: CN(C)/[N+]([O-])=N/Oc1cc(O/N=[N+](\[O-])N2CCCC2CO)c([N+](=O)[O-])cc1[N+](=O)[O-] (centres undefined)
Activity [1]: 3 mol/mol | TGI (HL-60 [2]): 2 µM | TGI (U-937): 1.2 µM | IC50 [4]: 2.1 µM | TGI [4]: 4.5 µM | TGI (A549): 6 µM | IC50 [5]: 1.6 µM | TGI [5]: 3.6 µM | TGI (HCT-15): 3.3 µM | TGI (HT-29): 4.5 µM | TGI (OVCAR-3): 3.8 µM | TGI (OVCAR-5): 4 µM | TGI (PC-3): 7 µM | Activity (HL-60 [3]): Active

IC50 (HL-60 [2]): 0.9 µM
SMILES: CCCCOC(=O)N1CCN(/[N+]([O-])=N/Oc2cc(O/N=[N+](\[O-])N(C)C)c([N+](=O)[O-])cc2[N+](=O)[O-])CC1
Activity [1]: 3.1 mol/mol | TGI (HL-60 [2]): 2.7 µM | Activity (HL-60 [3]): Active

IC50 (HL-60 [2]): 0.9 µM | IC50 (U-937): 0.9 µM | IC50 (A549): 3.9 µM | IC50 (HCT-15): 1.6 µM | IC50 (HT-29): 2.5 µM | IC50 (OVCAR-3): 1.4 µM | IC50 (OVCAR-5): 1.9 µM | IC50 (PC-3): 3.3 µM
SMILES: CCOC(=O)N1CCN(/[N+]([O-])=N/Oc2cc(O/N=[N+](\[O-])N3CCN(C(=O)N(CC)CC)CC3)c([N+](=O)[O-])cc2[N+](=O)[O-])CC1
Activity [1]: 2.9 mol/mol | TGI (HL-60 [2]): 3 µM | TGI (U-937): 3 µM | IC50 [4]: 1.7 µM | TGI [4]: 4 µM | TGI (A549): 10 µM | IC50 [5]: 1.5 µM | TGI [5]: 4 µM | TGI (HCT-15): 4.5 µM | TGI (HT-29): 6.5 µM | TGI (OVCAR-3): 4 µM | TGI (OVCAR-5): 5.5 µM | TGI (PC-3): 8 µM | Activity (HL-60 [3]): Active
